Data: ChEMBL document CHEMBL4130549, “Synthesis and bioactivities study of new antibacterial peptide mimics: The dialkyl cationic amphiphiles” (Eur J Med Chem, 2018)
Activity calls are given as the source filed them. The calls are words filed in the database; no cut-off is given here.

How the values were obtained:
[1] = system: Staphylococcus aureus; test: Antibacterial activity against Staphylococcus aureus ATCC 29213 after 16 to 20 hrs by broth microdilution method; assay type: functional
Outline: (§1)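 CLSI broth microdilution in cation-adjusted Mueller-Hinton broth. A 4-6 h culture was diluted to about 10⁶ CFU/mL and mixed 1:1 with twofold compound dilutions (256–0.5 µg/mL before mixing) prepared from aqueous stocks. Plates were incubated at 37 °C for 16-20 h. Each concentration was tested in duplicate, and the experiment was repeated at least twice.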

[2] = system: Staphylococcus aureus; test: Induction of cytoplasmic membrane depolarization in Staphylococcus aureus ATCC 29213 at 20 ug/ml measured every 2 mins for 12 mins by diSC35 staining based fluorescence assay; assay type: functional, organism-based
Outline: (§2)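 Mid-log cells (4–6 h) pelleted, washed and resuspended (~10^8 CFU/mL) in PBS for S. aureus, or in 5 mM HEPES, 5 mM glucose and 100 mM KCl (1:1:1) for E. coli. Preloaded with diSC35 (10 µM, 50 µL), 30 min for S. aureus and 40 min plus EDTA (200 µM, 50 µL) for E. coli. Baseline read 8 min (ex 622/em 670 nm), then compound added to 20 µg/mL final and read every 2 min for 12 min. Water control.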

[3] = system: Escherichia coli; test: Induction of cytoplasmic membrane depolarization in Escherichia coli ATCC 25922 at 20 ug/ml measured every 2 mins for 12 mins by diSC35 staining based fluorescence assay; assay type: functional, organism-based; outline: as §2
[4] = system: Escherichia coli; test: Antibacterial activity against Escherichia coli ATCC 25922 after 16 to 20 hrs by broth microdilution method; assay type: functional
Outline: (§3)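 Broth microdilution per CLSI in cation-adjusted Mueller-Hinton broth; 4-6 h cultures (~10⁸ CFU/mL) diluted to ~10⁶ CFU/mL and mixed 1:1 with twofold dilutions of water-dissolved compound (256 to 0.5 µg/mL). Incubated 16-20 h at 37 °C; MIC read visually. Each concentration run in duplicate, whole experiment repeated at least twice. MRSA, KPC and NDM-1 strains were clinical isolates.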

[5] = Hemolytic activity in sheep RBC after 1 hr; assay type: ADME, cell-based, Ovis aries, Erythrocyte; details: sheep red blood cells (erythrocytes)
Outline: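 Sheep RBCs suspended at 5% in PBS; 150 µL added to 50 µL compound dilutions (5120 to 10 µg/mL series). Incubated 1 h at 37 °C, then centrifuged; supernatant absorbance read at 540 nm. Lysis (%) = (A−A0)/(Atotal−A0)×100, with untreated 5% RBC as A0 and 0.1% Triton X-100 as total.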

[6] = system: Enterococcus faecalis; test: Antibacterial activity against Enterococcus faecalis after 16 to 20 hrs by broth microdilution method; assay type: functional; outline: as §3
[7] = system: Escherichia coli; test: Induction of inner membrane permeabilization in Escherichia coli ATCC 25922 at 20 ug/ml measured every 2 mins for 12 mins by propidium iodide staining based fluorescence assay; assay type: functional, organism-based
Outline: (§4)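 Mid-log cells (~10^8 CFU/mL) pre-incubated with propidium iodide (10 µM, 50 µL), 30 min for S. aureus and 40 min for E. coli. Fluorescence (ex 535/em 617 nm) read for 8 min, then compound added to 20 µg/mL final and monitored every 2 min for 12 min. Water-treated control.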

[8] = system: Escherichia coli; test: Induction of outer membrane permeabilization in Escherichia coli ATCC 25922 at 20 ug/ml measured every 2 mins for 12 mins by NPN staining based fluorescence assay; assay type: functional, organism-based
Outline: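 Mid-log E. coli (~10^8 CFU/mL) in black plates pre-incubated about 40 min with NPN (10 µM, 50 µL). Baseline read 8 min (ex 350/em 420 nm), then compound added to 20 µg/mL final and fluorescence followed every 2 min for 12 min. Water-treated control.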

[9] = system: Salmonella enterica; test: Antibacterial activity against Salmonella enterica after 16 to 20 hrs by broth microdilution method; assay type: functional; outline: as §3
[10] = system: Staphylococcus aureus; test: Induction of inner membrane permeabilization in Staphylococcus aureus ATCC 29213 at 20 ug/ml measured every 2 mins for 12 mins by propidium iodide staining based fluorescence assay; assay type: functional, organism-based; outline: as §4
[11] = system: Staphylococcus aureus; test: Antibacterial activity against methicillin-resistant Staphylococcus aureus after 16 to 20 hrs by broth microdilution method; assay type: functional; outline: as §1
[12] = system: Staphylococcus aureus; test: Antibacterial activity against methicillin-resistant Staphylococcus aureus isolate M1 after 16 to 20 hrs by broth microdilution method; assay type: functional; outline: as §1
[13] = system: Staphylococcus aureus; test: Antibacterial activity against methicillin-resistant Staphylococcus aureus isolate M9 after 16 to 20 hrs by broth microdilution method; assay type: functional; outline: as §1
[14] = system: Staphylococcus aureus; test: Antibacterial activity against methicillin-resistant Staphylococcus aureus isolate M5 after 16 to 20 hrs by broth microdilution method; assay type: functional; outline: as §1
[15] = system: Staphylococcus aureus; test: Antibacterial activity against methicillin-resistant Staphylococcus aureus isolate M7 after 16 to 20 hrs by broth microdilution method; assay type: functional; outline: as §1
[16] = system: Staphylococcus aureus; test: Antibacterial activity against methicillin-resistant Staphylococcus aureus isolate M8 after 16 to 20 hrs by broth microdilution method; assay type: functional; outline: as §1
[17] = system: Staphylococcus aureus; test: Antibacterial activity against methicillin-resistant Staphylococcus aureus isolate M6 after 16 to 20 hrs by broth microdilution method; assay type: functional; outline: as §1
[18] = system: Staphylococcus aureus; test: Antibacterial activity against methicillin-resistant Staphylococcus aureus isolate M2 after 16 to 20 hrs by broth microdilution method; assay type: functional; outline: as §1
[19] = system: Staphylococcus aureus; test: Antibacterial activity against methicillin-resistant Staphylococcus aureus isolate M4 after 16 to 20 hrs by broth microdilution method; assay type: functional; outline: as §1
[20] = system: Staphylococcus aureus; test: Antibacterial activity against methicillin-resistant Staphylococcus aureus isolate M3 after 16 to 20 hrs by broth microdilution method; assay type: functional; outline: as §1
[21] = system: Staphylococcus aureus; test: Antibacterial activity against methicillin-resistant Staphylococcus aureus isolate M10 after 16 to 20 hrs by broth microdilution method; assay type: functional; outline: as §1

| SMILES | MIC [1] | Activity [2] | Activity [3] | MIC [4] | HC50 at 1 h [5] | MIC [6] | Activity [7] | Activity [8] | MIC [9] | Activity [10] | MIC [11] | MIC [12] | MIC [13] | MIC [14] | MIC [15] | MIC [16] | MIC [17] | MIC [18] | MIC [19] | MIC [20] | also measured |
| --- | --- | --- | --- | --- | --- | --- | --- | --- | --- | --- | --- | --- | --- | --- | --- | --- | --- | --- | --- | --- | --- |
| CCCCN(CCCC)C(=O)[C@@H](N)CCCCN.Cl.Cl | > 128 µg/mL | Active | Active | > 128 µg/mL | 743 µg/mL | 128 µg/mL | Active | Active | 128 µg/mL | Active | – | – | – | – | – | – | – | – | – | – | – |
| CCCCCCN(CCCCCC)C(=O)[C@@H](N)CCCCN.Cl.Cl | 64 µg/mL | Active | Active | 64 µg/mL | 496 µg/mL | 64 µg/mL | Active | Active | 64 µg/mL | Active | – | – | – | – | – | – | – | – | – | – | – |
| CCCCCCCCCCN(CCCCCCCCCC)C(=O)[C@@H](N)CO.Cl | 8 µg/mL | Active | Active | > 128 µg/mL | > 1000 µg/mL | 8 µg/mL | Active | Active | > 128 µg/mL | Active | 16 µg/mL | 16 µg/mL | 16 µg/mL | 16 µg/mL | 8 µg/mL | 16 µg/mL | 8 µg/mL | 4 µg/mL | 4 µg/mL | 4 µg/mL | MIC [21]: 16 µg/mL |
| CCN(CC)C(=O)[C@@H](N)CCCCN.Cl.Cl | > 128 µg/mL | Active | Active | > 128 µg/mL | > 1000 µg/mL | > 128 µg/mL | Active | Active | > 128 µg/mL | Active | – | – | – | – | – | – | – | – | – | – | – |
| C[C@@H](O)[C@H]1C(=O)N2C(C(=O)O)=C(S[C@@H]3CN[C@H](C(=O)N(C)C)C3)[C@H](C)[C@H]12 [MEROPENEM] | – | – | – | < 0.125 µg/mL | – | – | – | – | – | – | – | – | – | – | – | – | – | – | – | – | – |
| CCCCCCCCN(CCCCCCCC)C(=O)[C@@H](N)[C@@H](C)CC.Cl | 4 µg/mL | Active | Active | > 128 µg/mL | 293 µg/mL | 4 µg/mL | Active | Active | > 128 µg/mL | Active | 4 µg/mL | 4 µg/mL | 4 µg/mL | 4 µg/mL | 4 µg/mL | 4 µg/mL | 4 µg/mL | 4 µg/mL | 4 µg/mL | 4 µg/mL | MIC [21]: 4 µg/mL |
| CCCCCN(CCCCC)C(=O)[C@@H](N)CCCCN.Cl.Cl | 128 µg/mL | Active | Active | 128 µg/mL | 576 µg/mL | 128 µg/mL | Active | Active | 128 µg/mL | Active | – | – | – | – | – | – | – | – | – | – | – |
| CCCCCCCCN(CCCCCCCC)C(=O)[C@@H](N)CC(C)C.Cl | 2 µg/mL | Active | Active | 64 µg/mL | > 1000 µg/mL | 2 µg/mL | Active | Active | > 128 µg/mL | Active | 4 µg/mL | 4 µg/mL | 4 µg/mL | 4 µg/mL | 4 µg/mL | 4 µg/mL | 4 µg/mL | 2 µg/mL | 2 µg/mL | 2 µg/mL | MIC [21]: 4 µg/mL |
| CCCCCCCCN(CCCCCCCC)C(=O)[C@@H](N)Cc1ccccc1.Cl | 8 µg/mL | Active | Active | > 128 µg/mL | > 1000 µg/mL | 128 µg/mL | Active | Active | > 128 µg/mL | Active | 32 µg/mL | 32 µg/mL | 32 µg/mL | 32 µg/mL | 16 µg/mL | 32 µg/mL | 32 µg/mL | 16 µg/mL | 16 µg/mL | 16 µg/mL | MIC [21]: 32 µg/mL |
| CCCCCCCCCCN(CCCCCCCCCC)C(=O)[C@H](N)CO.Cl | 16 µg/mL | Active | Active | > 128 µg/mL | > 1000 µg/mL | 32 µg/mL | Active | Active | > 128 µg/mL | Active | 32 µg/mL | 32 µg/mL | 32 µg/mL | 32 µg/mL | 32 µg/mL | 32 µg/mL | 32 µg/mL | 32 µg/mL | 32 µg/mL | 32 µg/mL | MIC [21]: 32 µg/mL |
